Only some compounds are listed: those with a hit (about 2% of all), similar ones and a draw of the others.
HCV NS3 hel inh = HCV NS3 helicase inhibition; NS3 helicase DNA unwinding, Cy5 molecular beacon fluorescence; inhibition, % at 10.9 µM; 290,000 compounds, 0.56% hits;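 active means inhibition above the mean of all tested compounds plus 3 SD, set per campaign, cut at about 35% in these data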
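Assay system – hepatitis C virus NS3 helicase domain fragment enzyme · Buffer or medium – MOPS pH 6.5, MgCl2, DTT, Tween20, BSA · Reagent – Cy5/quencher beacon DNA duplex and ATP to start · Compound – single 10.9 µM dose · Timing – 1 h at 25 °C · Technique – Cy5 beacon fluorescence read at start and 1 h · Measure – % inhibition of unwinding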
DNA FID counter-1 = displaces DNA intercalator in HCV helicase counter-screen; inhibition, % at 7.9 µM; 290,000 compounds, 0.17% hits; DNA fluorescent intercalator displacement, fluorescence; in the data active means inhibition above about 37%;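 further: higher means more ethidium bromide displaced from hairpin DNA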
eIF4H inh = inhibitors of RNA binding by human eIF4H | AID 2012 | 290,000 compounds, 0.94% hits | inhibition, % at 35 µM | Q15056 | eIF4H fluorescence polarization binding assay;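 further: calls also rest on retests at 20 µM and on dose response follow-up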
PABP FP inh = blocks human PABP binding to poly(A) RNA; P11940; fluorescence polarization; inhibition, % at 35 µM; 290,000 compounds, 1% hits; AID 2014;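 further: calls also rest on retests at 20 µM and on dose response follow-up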
Target sequence (P11940 whole entry, looked up): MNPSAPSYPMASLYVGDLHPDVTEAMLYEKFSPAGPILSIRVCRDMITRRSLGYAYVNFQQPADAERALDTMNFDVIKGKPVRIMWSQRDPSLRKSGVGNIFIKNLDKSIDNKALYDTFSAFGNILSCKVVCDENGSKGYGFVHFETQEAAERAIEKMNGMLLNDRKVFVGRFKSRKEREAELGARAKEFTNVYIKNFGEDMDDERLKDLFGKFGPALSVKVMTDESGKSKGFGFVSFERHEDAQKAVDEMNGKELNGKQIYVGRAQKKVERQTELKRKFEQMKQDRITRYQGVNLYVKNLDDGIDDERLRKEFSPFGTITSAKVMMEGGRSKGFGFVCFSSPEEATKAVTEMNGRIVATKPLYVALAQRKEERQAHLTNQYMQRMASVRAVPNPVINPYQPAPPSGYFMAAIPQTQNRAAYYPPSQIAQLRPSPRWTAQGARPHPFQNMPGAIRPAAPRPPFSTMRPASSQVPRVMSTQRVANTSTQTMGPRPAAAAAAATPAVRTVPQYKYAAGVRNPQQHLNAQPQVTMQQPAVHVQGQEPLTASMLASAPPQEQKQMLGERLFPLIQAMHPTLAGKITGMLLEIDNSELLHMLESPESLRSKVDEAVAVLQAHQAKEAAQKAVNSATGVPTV
core dimer inh = HCV core protein dimerization inhibition; 300,000 compounds, 0.33% hits; AID 1899; TR-FRET GST/Flag-core106 dimerization, 1536-well; inhibition, % at 5 µM;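 active means inhibition above the mean of all tested compounds plus 3 SD, set per screening campaign, cut at about 45% in these data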
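Material: Tagged HCV core106 pair (GST and Flag) | Amount: GST-core106 13.5 nM, Flag-core106 17 nM | Medium: KF-containing HEPES buffer, pH 7.45, DTT, CHAPS, BSA | Reagent: Eu donor and XL665 acceptor anti-tag antibodies | Schedule: 4 h at 22.5 °C | Technique: Time-resolved FRET, ex 340 nm, em 617 and 671 nm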
MLLE-PAM2 inh = inhibitors of microRNA-mediated deadenylation, human PABP1 MLLE binding; AID 588489; GST-MLLE / FITC-PAM2 fluorescence polarization; 360,000 compounds, 0.36% hits; inhibition, % at 20 µM; P11940; in the data active means inhibition above about 35%, passing the limit was not always enough
NS3 helicase cf = confirmation of Hepatitis C virus NS3 helicase inhibitors; shares compounds with HCV NS3 hel inh; NS3 helicase DNA unwinding, Cy5 molecular beacon fluorescence; 1,600 compounds, 31% hits; AID 1943; inhibition, % at 10.9 µM;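 active means inhibition above the mean of all tested compounds plus 3 SD, cutoff set per campaign, cut at about 36% in these data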
DNA FID counter-2 = intercalator displacement, NS3 helicase counter-screen. inhibition, % at 7.9 µM. 1,600 compounds, 4% hits. AID 1945. shares compounds with HCV NS3 hel inh. DNA fluorescent intercalator displacement, fluorescence; in the data active means inhibition above about 37%;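 further: higher means more displacement of ethidium bromide from the DNA hairpin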
FID counter DR = DNA intercalator displacement in dose response; shares compounds with HCV NS3 hel inh; fluorescent intercalator displacement from DNA, fluorescence; IC50, µM; 120 tested, under 10 active; AID 2172
Hits are given with their value. Unless noted, how the calls were made is not given here.

What do the screens show for `COc1ccc(N2CCN(C(=O)CN(c3ccc(OC)cc3)S(=O)(=O)c3ccccc3)CC2)cc1`?
HCV NS3 hel inh: inactive; DNA FID counter-1: inactive; eIF4H inh: inactive; PABP FP inh: inactive; core dimer inh: inactive; MLLE-PAM2 inh: inactive

How did CSc1sccc1/C=C(/C#N)C(=O)c1ccco1 do in these assays?
HCV NS3 hel inh: 37.8; DNA FID counter-1: inactive; eIF4H inh: inactive; PABP FP inh: inactive; core dimer inh: inactive; MLLE-PAM2 inh: inactive; NS3 helicase cf: inactive; DNA FID counter-2: inactive

Results for COc1cc(/C=C2/C(=O)NN(c3ccc(C)c(Cl)c3)C2=O)cc([N+](=O)[O-])c1O ?
HCV NS3 hel inh: 37.3; DNA FID counter-1: inactive; eIF4H inh: inactive; PABP FP inh: inactive; MLLE-PAM2 inh: inactive; NS3 helicase cf: 68.3; DNA FID counter-2: inactive

Results for CC1=CN2C(=N)/C(=C/c3ccc([N+](=O)[O-])o3)C(=O)N=C2S1 ?
HCV NS3 hel inh: 51; DNA FID counter-1: inactive; eIF4H inh: inconclusive; PABP FP inh: inactive; core dimer inh: inactive; MLLE-PAM2 inh: inactive; NS3 helicase cf: 53; DNA FID counter-2: inactive; FID counter DR: inactive

How did O=C1C=C(C#Cc2ccc(Oc3ccccc3)cc2)C[C@@H](c2ccc(F)cc2)C1 do in these assays?
MLLE-PAM2 inh: inactive

How did CCOc1ccc(C(=O)NCC(=O)NCC(c2cccs2)N2CCOCC2)cc1 (centres undefined) do in these assays?
core dimer inh: inactive; MLLE-PAM2 inh: inactive

What do the screens show for `CCCSc1nc(C)c(-c2csc(C(C#N)=C3CCCC3)n2)cc1C#N`?
HCV NS3 hel inh: 52; DNA FID counter-1: inactive; eIF4H inh: 59; PABP FP inh: 8.1; core dimer inh: 61; MLLE-PAM2 inh: inactive; NS3 helicase cf: inactive; DNA FID counter-2: inactive

Results for CS(=O)(=O)c1ccc(Cl)c(NC(=O)CCN2C(=O)NC3(CCCC3)C2=O)c1 ?
MLLE-PAM2 inh: inactive

What do the screens show for `Cc1ccc(NC(=O)CSc2nc(O)cc(=O)n2-c2ccc(C)cc2)cc1`?
HCV NS3 hel inh: 48; DNA FID counter-1: inactive; core dimer inh: inactive; MLLE-PAM2 inh: inactive; NS3 helicase cf: 36; DNA FID counter-2: inactive

Results for O=C1/C(=C\c2ccccn2)SC(=S)N1c1ccc(S(=O)(=O)Nc2nccs2)cc1 ?
HCV NS3 hel inh: 36.4; DNA FID counter-1: inactive; eIF4H inh: inactive; PABP FP inh: inactive; core dimer inh: inactive; MLLE-PAM2 inh: inactive; NS3 helicase cf: inactive; DNA FID counter-2: inactive

What do the screens show for `CCNc1nnc(-c2ccc(C)cc2)o1`?
HCV NS3 hel inh: 52; DNA FID counter-1: inactive; eIF4H inh: inactive; PABP FP inh: inactive; core dimer inh: inactive; MLLE-PAM2 inh: inactive; NS3 helicase cf: inactive; DNA FID counter-2: inactive

How did CCOC(=O)CSC1=C(C#N)C(=O)NC(c2ccc(OC)cc2)S1 (centres undefined) do in these assays?
HCV NS3 hel inh: inactive; DNA FID counter-1: inactive; eIF4H inh: inactive; PABP FP inh: inactive; core dimer inh: inactive; MLLE-PAM2 inh: inactive

How did O=[N+]([O-])c1c(C(Cl)Cl)nn(-c2ccccc2)c1N1CCOCC1 do in these assays?
HCV NS3 hel inh: 58.5; DNA FID counter-1: inactive; eIF4H inh: inactive; PABP FP inh: inactive; core dimer inh: inactive; MLLE-PAM2 inh: inactive; NS3 helicase cf: inactive; DNA FID counter-2: inactive

What do the screens show for `COc1ccc(Nc2nccc(-c3ccc(C#N)cc3)n2)cc1`?
HCV NS3 hel inh: 36.8; DNA FID counter-1: inactive; eIF4H inh: inactive; PABP FP inh: inactive; core dimer inh: inactive; MLLE-PAM2 inh: inactive; NS3 helicase cf: inactive; DNA FID counter-2: inactive

Results for Cc1cccc(C(O)c2ncc(-c3ccccc3F)[nH]2)c1C (centres undefined) ?
MLLE-PAM2 inh: inactive

How did C#CCOc1c(/C=C\c2nc(O)c([N+](=O)[O-])c(=O)[nH]2)cc(Br)cc1OC do in these assays?
HCV NS3 hel inh: 44.7; DNA FID counter-1: inactive; eIF4H inh: inactive; PABP FP inh: inactive; core dimer inh: inactive; MLLE-PAM2 inh: inactive; NS3 helicase cf: inactive; DNA FID counter-2: inactive

How did CCOC(=O)c1c(N)sc2c1CCC(C)C2 (centres undefined) do in these assays?
HCV NS3 hel inh: 43; DNA FID counter-1: inactive; eIF4H inh: inactive; PABP FP inh: inactive; core dimer inh: inactive; MLLE-PAM2 inh: inactive; NS3 helicase cf: inactive; DNA FID counter-2: inactive

How did CC1CCc2c(sc3nc(SCC(=O)O)n(-c4ccccc4)c(=O)c23)C1 (centres undefined) do in these assays?
HCV NS3 hel inh: 37; DNA FID counter-1: inactive; eIF4H inh: inactive; PABP FP inh: inactive; core dimer inh: inactive; MLLE-PAM2 inh: inactive; NS3 helicase cf: inactive; DNA FID counter-2: inactive

What do the screens show for `Nc1nnc(CSCc2ccccc2Cl)s1`?
HCV NS3 hel inh: inactive; DNA FID counter-1: inactive; eIF4H inh: inactive; PABP FP inh: inactive; core dimer inh: inactive; MLLE-PAM2 inh: inactive

What do the screens show for `Cc1cc(C(=O)NCc2ccco2)c2ccccc2n1`?
HCV NS3 hel inh: inactive; DNA FID counter-1: inactive; eIF4H inh: inactive; PABP FP inh: inactive; core dimer inh: inactive; MLLE-PAM2 inh: inactive

Results for COc1ccc(NC(=O)CNS(=O)(=O)c2ccc(Cl)cc2)cc1 ?
HCV NS3 hel inh: inactive; DNA FID counter-1: inactive; eIF4H inh: inactive; PABP FP inh: inactive; core dimer inh: inactive; MLLE-PAM2 inh: inactive

What do the screens show for `COC(=O)c1ccc(OC(C)C(=O)c2ccc(C)cc2)cc1` (centres undefined)?
HCV NS3 hel inh: 37; DNA FID counter-1: inactive; eIF4H inh: inactive; PABP FP inh: inactive; core dimer inh: inactive; MLLE-PAM2 inh: inactive; NS3 helicase cf: inactive; DNA FID counter-2: inactive

How did NC(CCc1ccccc1)c1csc(NC(=O)NCC2CCCCC2)n1 (centres undefined) do in these assays?
MLLE-PAM2 inh: inactive

Results for N#Cc1c(-c2ccccc2)cc(-c2cccs2)nc1SCC(=O)O ?
HCV NS3 hel inh: 39; DNA FID counter-1: inactive; eIF4H inh: inactive; PABP FP inh: inactive; core dimer inh: inactive; MLLE-PAM2 inh: inactive; NS3 helicase cf: 68; DNA FID counter-2: inactive

Results for COc1ccc(Nc2cc(C(=O)NCCCN3CCN(C)CC3)c3ccccc3n2)c(OC)c1 ?
HCV NS3 hel inh: 63.5; DNA FID counter-1: inactive; eIF4H inh: inactive; PABP FP inh: inactive; core dimer inh: inactive; MLLE-PAM2 inh: inactive; NS3 helicase cf: inactive; DNA FID counter-2: 66.4

Screens (PubChem BioAssay)
